Test results reported in PMC4284021 (The Journal of Pharmacy and Pharmacology, 2014).
Several values for one entry are separate records, joined by “and”; a condition that tells them apart may be missing. Identical values can stand only once. Entries after “also recorded” stand apart in the source; their conditions may differ. Marks after values point to notes of the source that are not given here.

What was measured:
[1] = Multiple-dose pharmacokinetics of evacetrapib in plasma; format: in vivo, human; details: for CL/F: geometric mean (CV %)
Outline: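 Once-daily oral doses of 10–600 mg for 14–15 days. Sampling: six serial samples on Day 1; 11 through 336 h after the last dose; trough samples on Days 2, 3, 4, 7 and 10. Acidified K2EDTA plasma was extracted by anion-exchange SPE with an isotope-labelled internal standard. Analysis by C18 LC/MS/MS, positive ion, SRM m/z 639→314. Range 1–1000 ng/ml. Parameters by non-compartmental analysis; dose proportionality on Day 14 by power model.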

[2] = biological target: T1, cholesteryl ester transfer protein (CETP) activity (Homo sapiens, UniProt P11597); assay: Serum CETP activity by fluorometric assay in healthy subjects; format: in vivo; details: for CETP activity: Mean % change from baseline (90% CI) / CETP activity: Mean % change vs placebo (90 % CI): trough (predose) day 14
T1 sequence (P11597 18-493): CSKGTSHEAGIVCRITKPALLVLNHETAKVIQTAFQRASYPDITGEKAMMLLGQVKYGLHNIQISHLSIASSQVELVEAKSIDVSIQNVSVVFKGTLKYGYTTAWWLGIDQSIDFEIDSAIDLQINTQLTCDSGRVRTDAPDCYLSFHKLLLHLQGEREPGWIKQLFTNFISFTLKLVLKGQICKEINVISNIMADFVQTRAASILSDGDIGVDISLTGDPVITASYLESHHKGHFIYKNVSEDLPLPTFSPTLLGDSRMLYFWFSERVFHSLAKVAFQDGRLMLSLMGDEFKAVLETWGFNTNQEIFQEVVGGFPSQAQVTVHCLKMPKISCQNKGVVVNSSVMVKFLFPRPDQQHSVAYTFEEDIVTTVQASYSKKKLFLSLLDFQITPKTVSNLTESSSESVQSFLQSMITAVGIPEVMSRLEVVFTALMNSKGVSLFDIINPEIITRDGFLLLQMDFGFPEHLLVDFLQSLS
Outline: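 Serum was sampled at the pharmacokinetic time points, including pre-dose troughs, after once-daily oral dosing (10–600 mg) or placebo. CETP activity was measured by fluorometric assay and expressed as the maximum test-compound-inhibitable activity. Change from baseline was analysed with an Emax dose model (Hill coefficient 1, baseline covariate).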

dyslipidemic patients = details: cited from earlier work
healthy subjects = assay: Safety and tolerability monitoring; format: in vivo, human
Outline: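 All enrolled subjects were monitored on placebo or once-daily 10–600 mg oral capsules for up to 15 days. Monitoring covered vital signs, serum and plasma electrolytes, plasma renin activity, aldosterone, plasma and salivary cortisol, and adverse events coded by MedDRA 11.0 preferred term.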

HDL-C and LDL-C = assay: Emax model of plasma evacetrapib exposure; format: in vivo, human; details: model estimate (90% CI)
Outline: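 Change from baseline in HDL-C and LDL-C on Day 14 was fitted against steady-state plasma AUC. AUC came from LC/MS/MS and non-compartmental analysis. Model: Emax, the maximal response, and EAUC50, the AUC giving 50% of the maximal response.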

[3] = system: apolipoproteins (apo AI, apo AII, apo B, apo E); assay: Apolipoprotein concentrations by immunoturbidimetric methods in healthy subjects; format: in vivo, human; details: 10 mg/day, day 14
Outline: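 Healthy adults took placebo or test compound (10, 100, 300, 600 mg) as capsules once daily with a low-fat meal for 14–15 days. Apo AI, AII, B and E were measured by immunoturbidimetry on a Roche Modular analyser. Values are percent change from baseline to Day 14, including all randomized subjects given at least one dose.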

[4] = Phase 2, nearly 400 dyslipidemic patients
[5] = AUC producing 50% of maximal response

**Q.** With `Cc1cc(C)c2c(c1)[C@@H](N(Cc1cc(C(F)(F)F)cc(C(F)(F)F)c1)c1nnn(C)n1)CCCN2C[C@H]1CC[C@H](C(=O)O)CC1` [evacetrapib] as the molecule, how does the CL/F ([1]; 10 mg once daily, steady state) read?
**A.** 17.5 (21) l/h

**Q.** And the CL/F ([1]; 100 mg once daily, steady state)?
**A.** 21.7 (30) l/h

**Q.** What about the CL/F ([1]; 300 mg once daily, steady state) of the same molecule?
**A.** 39.6 (44) l/h

**Q.** And the CL/F ([1]; 600 mg once daily, steady state, n = 24)?
**A.** 43.6 ^e (34) l/h

**Q.** What about the “levels of evacetrapib 3 weeks after last dose” value ([1]; 600 mg/day for 14 days, crossover cohort, 3-week washout) of the same molecule?
**A.** undetectable levels; also recorded: complete washout

**Q.** And the “dose proportionality of plasma exposure” value ([1]; 10–600 mg)?
**A.** less than dose-proportional

**Q.** What about the “mean apparent oral clearance at steady state, range across doses” value ([1]; 10–600 mg) of the same molecule?
**A.** 17.5 to 43.6 L/h

**Q.** And the “AUCt,ss for 600 mg relative to 100 mg” value ([1]; after 14 daily doses)?
**A.** approximately threefold

**Q.** What about the “accumulation ratio during multiple dosing” value ([1]; based on trough concentrations, between Days 1 and 14) of the same molecule?
**A.** 2–2.5

**Q.** What about the “levels of evacetrapib after 2-week (336 h) washout” value ([1]; each dose group) of the same molecule?
**A.** returned to levels at or near baseline; also recorded: decreased to near the lower limit of detection

**Q.** What about the half-life ([1]; human, plasma, oral) of the same molecule?
**A.** 24 to 44 h

**Q.** And the Tmax ([1]; human, plasma, oral, 10 mg, tmax, 10 mg once daily, steady state, median (range))?
**A.** 4.02 h

**Q.** What about the “time to steady state” value ([1]; once-daily dosing) of the same molecule?
**A.** approximately 10 days

**Q.** What about the “CETP activity: Mean % change from baseline (90% CI)” value ([2]; 10 mg/day) of the same molecule?
**A.** −14.60 (−22.33, −6.87) %

**Q.** And the “CETP activity: Mean % change vs placebo (90 % CI)” value ([2]; 10 mg/day)?
**A.** −16.08 (−23.23, −8.94) ^*** %

**Q.** And the “trough inhibition of CETP activity” value ([2]; 100 mg)?
**A.** 65%

**Q.** What about the “CETP activity: Mean % change from baseline (90% CI)” value ([2]; 100 mg/day) of the same molecule?
**A.** −64.54 (−73.08, −56.00) %

**Q.** What about the “CETP activity: Mean % change vs placebo (90 % CI)” value ([2]; 100 mg/day) of the same molecule?
**A.** −66.02 (−78.93, −53.11) ^*** %

**Q.** What about the “trough inhibition of CETP activity” value ([2]; 300 mg) of the same molecule?
**A.** 84%

**Q.** And the “CETP activity: Mean % change from baseline (90% CI)” value ([2]; 300 mg/day)?
**A.** −84.26 (−91.34, −77.18) %

**Q.** What about the “CETP activity: Mean % change vs placebo (90 % CI)” value ([2]; 300 mg/day) of the same molecule?
**A.** −85.74 (−97.43, −74.05) ^*** %

**Q.** And the “trough inhibition of CETP activity” value ([2]; 600 mg)?
**A.** 91% and 91.2%

**Q.** What about the “inhibition of CETP activity compared with placebo” value ([2]; 600 mg, after multiple doses) of the same molecule?
**A.** 93%

**Q.** And the “CETP activity: Mean % change from baseline (90% CI)” value ([2]; 600 mg/day)?
**A.** −91.18 (−99.71, −82.66) %

**Q.** And the “CETP activity: Mean % change vs placebo (90 % CI)” value ([2]; 600 mg/day)?
**A.** −92.66 (−104.92, −80.41) ^*** %

**Q.** What about the “CETP activity after 2-week (336 h) washout” value ([2]; each dose group) of the same molecule?
**A.** returned to levels at or near baseline; also recorded: returned to baseline levels

**Q.** And the tolerability (dyslipidemic patients; 12 weeks, daily doses up to 500 mg monotherapy or 100 mg with a statin)?
**A.** well tolerated

**Q.** What about the “decrease in LDL-C” value (dyslipidemic patients; [4]) of the same molecule?
**A.** up to 36%

**Q.** What about the “increase in HDL-C levels” value (dyslipidemic patients; [4]) of the same molecule?
**A.** up to 129%

**Q.** And the “effects on blood pressure or mineralocorticoid activity” value (dyslipidemic patients; Phase 2)?
**A.** without having effects

**Q.** What about the “severity of adverse events” value (healthy subjects; 10–600 mg) of the same molecule?
**A.** mild to moderate

**Q.** What about the tolerability (healthy subjects; 10–600 mg for up to 15 days) of the same molecule?
**A.** generally well tolerated

**Q.** And the “changes in routine serum chemistries (liver transaminases, complete blood counts, urinalysis)” value (healthy subjects; in vivo)?
**A.** No clinically relevant changes

**Q.** And the effect on aldosterone (healthy subjects; multiple daily doses)?
**A.** no effect

**Q.** And the “subjects reporting rash-related AEs (discontinued the study)” value (healthy subjects; two at 300 mg, two at 600 mg)?
**A.** Four

**Q.** And the “EAUC50 for the HDL-C model” value (HDL-C and LDL-C; [5])?
**A.** 4110 ng·h/mL

**Q.** And the “EAUC50 for the LDL-C model” value (HDL-C and LDL-C; [5])?
**A.** 582 (194 to 1810) ng · h/ml

**Q.** What about the “maximum theoretical change from baseline for HDL-C (Emax)” value (HDL-C and LDL-C; after 14 days of dosing) of the same molecule?
**A.** 126%

**Q.** What about the “maximum theoretical change from baseline for LDL-C (Emax)” value (HDL-C and LDL-C; after 14 days of dosing) of the same molecule?
**A.** −28.2%

**Q.** What about the “Apo AI: Mean % change from baseline (90% CI)” value [3] of the same molecule?
**A.** 3.53 (−2.23, 9.30) %

**Q.** What about the “Apo AI: Mean % change vs placebo (90 % CI)” value [3] of the same molecule?
**A.** 15.29 (7.74, 22.84) ^** %

**Q.** What about the “Apo AII: Mean % change from baseline (90% CI)” value [3] of the same molecule?
**A.** −1.30 (−5.34, 2.73) %

**Q.** What about the “Apo AII: Mean % change vs placebo (90 % CI)” value [3] of the same molecule?
**A.** 4.29 (−0.90, 9.48) %

**Q.** What about the “Apo B: Mean % change from baseline (90% CI)” value [3] of the same molecule?
**A.** −8.09 (−13.41, −2.77) %

**Q.** And the “Apo B: Mean % change vs placebo (90 % CI)” value [3]?
**A.** −15.05 (−22.68, −7.43) ^** %
